ChEMBL document CHEMBL1123178, “Preparation and evaluation of radioiodinated (iodophenyl)cholines and their morpholinium and piperidinium analogues as myocardial perfusion imaging agents” (J Med Chem, 1986)

Assays:
[1] = Distribution in the muscle after 90 min of intravenous administration; type: ADME, tissue-based, Muscle tissue; settings: 1.5 h
Method in brief: (§1)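 Swiss white mice (20-25 g) anesthetized with sodium pentobarbital (80 mg/kg ip), then given 0.1-0.2 mL (74 kBq) of radioiodinated compound or 201Tl+ by tail-vein injection. Four mice per time point were killed by cardiac puncture/exsanguination at 5, 15, 30 and 60 min (some also at 90 and 120 min). Organs were excised, washed, blotted and weighed, blood was sampled, and radioactivity was counted against injection standards. Values are percent injected dose/g.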

Mus musculus = assay: Distribution in the muscle after 30 min of intravenous administration; type: ADME, organism-based, Muscle tissue; settings: in vivo, 0.5 h; method in brief: as §1
[2] = Distribution in the heart after 30 min of intravenous administration; type: ADME, tissue-based; settings: 0.5 h; method in brief: as §1
[3] = Distribution in the blood after 15 min of intravenous administration; type: ADME, tissue-based; settings: 0.25 h; method in brief: as §1
[4] = Distribution in the lung after 15 min of intravenous administration; type: ADME, tissue-based; settings: 0.25 h; method in brief: as §1
[5] = Distribution in the muscle after 120 min of intravenous administration; type: ADME, tissue-based, Muscle tissue; settings: 2 h; method in brief: as §1
[6] = Distribution in the spleen after 5 min of intravenous administration; type: ADME, tissue-based; method in brief: as §1
[7] = Distribution in the spleen after 120 min of intravenous administration; type: ADME, tissue-based; settings: 2 h; method in brief: as §1
[8] = Distribution in the spleen after 60 min of intravenous administration; type: ADME, tissue-based; settings: 1 h; method in brief: as §1
[9] = Distribution in the muscle after 15 min of intravenous administration; type: ADME, tissue-based, Muscle tissue; settings: 0.25 h; method in brief: as §1
[10] = Distribution in the bone after 15 min of intravenous administration; type: ADME, tissue-based, Bone element; settings: 0.25 h; method in brief: as §1
[11] = Distribution in the heart after 90 min of intravenous administration; type: ADME, tissue-based; settings: 1.5 h; method in brief: as §1
[12] = Distribution in the blood after 90 min of intravenous administration; type: ADME, tissue-based; settings: 1.5 h; method in brief: as §1
[13] = Distribution in the kidneys after 30 min of intravenous administration; type: ADME, tissue-based, Kidney; settings: 0.5 h; method in brief: as §1
[14] = Distribution in the heart after 5 min of intravenous administration; type: ADME, tissue-based; method in brief: as §1
[15] = Distribution in the lung after 90 min of intravenous administration; type: ADME, tissue-based; settings: 1.5 h; method in brief: as §1
[16] = Distribution in the spleen after 15 min of intravenous administration; type: ADME, tissue-based; settings: 0.25 h; method in brief: as §1
[17] = Distribution in the muscle after 60 min of intravenous administration; type: ADME, tissue-based, Muscle tissue; settings: 1 h; method in brief: as §1
[18] = Distribution in the heart after 60 min of intravenous administration; type: ADME, tissue-based; settings: 1 h; method in brief: as §1
[19] = Distribution in the liver after 90 min of intravenous administration; type: ADME, tissue-based; settings: 1.5 h; method in brief: as §1
[20] = Distribution in the lung after 5 min of intravenous administration; type: ADME, tissue-based; method in brief: as §1
[21] = Distribution in the spleen after 30 min of intravenous administration; type: ADME, tissue-based; settings: 0.5 h; method in brief: as §1
[22] = Distribution in the spleen after 90 min of intravenous administration; type: ADME, tissue-based; settings: 1.5 h; method in brief: as §1
[23] = Distribution in the heart after 120 min of intravenous administration; type: ADME, tissue-based; settings: 2 h; method in brief: as §1
[24] = Distribution in the kidneys after 60 min of intravenous administration; type: ADME, tissue-based, Kidney; settings: 1 h; method in brief: as §1
[25] = Distribution in the liver after 120 min of intravenous administration; type: ADME, tissue-based; settings: 2 h; method in brief: as §1
[26] = Distribution in the blood after 60 min of intravenous administration; type: ADME, tissue-based; settings: 1 h; method in brief: as §1
[27] = Distribution in the liver after 60 min of intravenous administration; type: ADME, tissue-based; settings: 1 h; method in brief: as §1
[28] = Distribution in the muscle after 5 min of intravenous administration; type: ADME, tissue-based, Muscle tissue; method in brief: as §1
[29] = Distribution in the liver after 30 min of intravenous administration; type: ADME, tissue-based; settings: 0.5 h; method in brief: as §1
[30] = Distribution in the liver after 15 min of intravenous administration; type: ADME, tissue-based; settings: 0.25 h; method in brief: as §1
[31] = Distribution in the kidneys after 120 min of intravenous administration; type: ADME, tissue-based, Kidney; settings: 2 h; method in brief: as §1
[32] = Distribution in the heart after 15 min of intravenous administration; type: ADME, tissue-based; settings: 0.25 h; method in brief: as §1
[33] = Distribution in the kidneys after 15 min of intravenous administration; type: ADME, tissue-based, Kidney; settings: 0.25 h; method in brief: as §1
[34] = Distribution in the bone after 60 min of intravenous administration; type: ADME, tissue-based, Bone element; settings: 1 h; method in brief: as §1
[35] = Distribution in the bone after 30 min of intravenous administration; type: ADME, tissue-based, Bone element; settings: 0.5 h; method in brief: as §1
[36] = Distribution in the bone after 90 min of intravenous administration; type: ADME, tissue-based, Bone element; settings: 1.5 h; method in brief: as §1
[37] = Distribution in the blood after 5 min of intravenous administration; type: ADME, tissue-based; method in brief: as §1
[38] = Distribution in the kidneys after 5 min of intravenous administration; type: ADME, tissue-based, Kidney; method in brief: as §1
[39] = Distribution in the kidneys after 90 min of intravenous administration; type: ADME, tissue-based, Kidney; settings: 1.5 h; method in brief: as §1
[40] = Distribution in the lung after 120 min of intravenous administration; type: ADME, tissue-based; settings: 2 h; method in brief: as §1
[41] = Distribution in the blood after 30 min of intravenous administration; type: ADME, tissue-based; settings: 0.5 h; method in brief: as §1
[42] = Distribution in the bone after 120 min of intravenous administration; type: ADME, tissue-based, Bone element; settings: 2 h; method in brief: as §1
[43] = Distribution in the lung after 60 min of intravenous administration; type: ADME, tissue-based; settings: 1 h; method in brief: as §1
[44] = Distribution in the bone after 5 min of intravenous administration; type: ADME, tissue-based, Bone element; method in brief: as §1
[45] = Distribution in the lung after 30 min of intravenous administration; type: ADME, tissue-based; settings: 0.5 h; method in brief: as §1
[46] = Distribution in the liver after 5 min of intravenous administration; type: ADME, tissue-based; method in brief: as §1
[47] = Distribution in the blood after 120 min of intravenous administration; type: ADME, tissue-based; settings: 2 h; method in brief: as §1

Distribution [1]: 1%
Distribution (Mus musculus): 1.1%
Distribution [2]: 23.1%
Distribution [3]: 2.4%
Distribution [4]: 5.5%
Distribution [5]: 1.1%
Distribution [6]: 5%
Distribution [7]: 2.1%
Distribution [8]: 2.6%
Distribution [9]: 1%
Distribution [10]: 2%
Distribution [11]: 18.1%
Distribution [12]: 1.2%
Distribution [13]: 14.1%
Distribution [14]: 20%
Distribution [15]: 2.7%
Distribution [16]: 3.6%
Distribution [17]: 1%
Distribution [18]: 19.5%
Distribution [19]: 2.3%
Distribution [20]: 7.3%
Distribution [21]: 3.4%
Distribution [22]: 2.1%
Distribution [23]: 17.7%
Distribution [24]: 7.4%
Distribution [25]: 2%
Distribution [26]: 1.5%
Distribution [27]: 2.4%
Distribution [28]: 0.9%
Distribution [29]: 4.1%
Distribution [30]: 4.9%
Distribution [31]: 6%
Distribution [32]: 21.6%
Distribution [33]: 24%
Distribution [34]: 1.5%
Distribution [35]: 2%
Distribution [36]: 1.3%
Distribution [37]: 1.9%
Distribution [38]: 40.1%
Distribution [39]: 5.3%
Distribution [40]: 2.6%
Distribution [41]: 1.9%
Distribution [42]: 1.3%
Distribution [43]: 3.4%
Distribution [44]: 1.6%
Distribution [45]: 4.6%
Distribution [46]: 12.5%
Distribution [47]: 1.4%
Compound: C[N+]1(CCOc2cccc(I)c2)CCCCC1
